Test results as given in ChEMBL document CHEMBL4118269 (J Med Chem, 2018).

Experiments:
[1] = biological target: Lanosterol 14-alpha demethylase (Candida albicans (strain SC5314 / ATCC MYA-2876) (Yeast), UniProt P10613); experiment: Inhibition of Candida albicans CYP51 assessed as reduction in [3-3H]lanosterol 14alpha-demethylation at 0.75 uM preincubated for 60 secs followed by NADPH addition measured after 60 mins by RP-HPLC analysis relative to control; settings: 1 h
Outline: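 C. albicans CYP51 expressed in E. coli and purified, 0.5 μM, with 1.0 μM rat NADPH-P450 reductase, dilauroylphosphatidylcholine and isocitrate dehydrogenase/isocitrate regeneration in 50 mM potassium phosphate pH 7.2, 10% glycerol, 0.1% Triton X-100. Substrate 25 μM final; inhibitor:enzyme:substrate 1.5:1:50. 37 °C, started with 100 μM NADPH. Sterols extracted with EtOAc, radio-HPLC. Triplicate, mean ± SD.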

[2] = biological target: Lanosterol 14-alpha demethylase (Aspergillus) (UniProt B8NUK6+Q9P8R0+G4WW85); experiment: Inhibition of Aspergillus fumigatus CYP51 assessed as reduction in [3-3H]eburicol 14alpha-demethylation at 0.75 uM preincubated for 60 secs followed by NADPH addition measured after 60 mins by RP-HPLC analysis relative to control
Outline: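 E. coli-expressed, purified CYP51 (0.5 μM) with rat NADPH-P450 reductase (1.0 μM), 100 μM dilauroylphosphatidylcholine, isocitrate dehydrogenase/isocitrate NADPH regeneration, in 50 mM K phosphate pH 7.2 with 10% glycerol and 0.1% Triton X-100. [3-3H]eburicol 25 μM final, inhibitor 0.75 μM final (1.5:1:50 inhibitor:enzyme:substrate), 37 °C. Started with 100 μM NADPH, 60 min, EtOAc extraction, radio-HPLC. Percent inhibition, triplicate, mean ± SD.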

[3] = Lipophilicity, log P of the compound; type: physicochemical; settings: octanol/water
[4] = Half life in human liver microsomes at 1 uM preincubated for 5 mins followed by NADPH addition measured up to 45 mins by LC-MS/MS analysis; type: ADME, microsome; settings: 0.75 h
Outline: (§1)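 Pooled liver microsomes (0.5 mg/mL; male CD-1 mouse, male Sprague Dawley rat, or mixed-gender human) with 1 μM compound in 100 mM potassium phosphate pH 7.4, 3 mM MgCl2, 37 °C with shaking. 5 min preincubation, then 1 mM NADPH. Aliquots at 0, 3, 7, 15, 25, 45 min quenched in cold CH3CN with carbamazepine internal standard, then LC/MS/MS. Triplicate; T1/2 = ln2/k from the slope of ln % remaining versus time.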

[5] = Half life in Sprague-Dawley rat liver microsomes at 1 uM preincubated for 5 mins followed by NADPH addition measured up to 45 mins by LC-MS/MS analysis; type: ADME, microsome; settings: 0.75 h; outline: as §1
[6] = Half life in CD-1 mouse liver microsomes at 1 uM preincubated for 5 mins followed by NADPH addition measured up to 45 mins by LC-MS/MS analysis; type: ADME, microsome; settings: 0.75 h; outline: as §1
[7] = in vitro; settings: human, liver microsomes
[8] = in vitro; settings: human, liver microsomes; remark: listed apart in the source
[9] = in vitro; settings: Sprague-Dawley, rat, liver microsomes
[10] = in vitro; settings: Sprague-Dawley, rat, liver microsomes; remark: listed apart in the source
[11] = in vitro; settings: CD-1, mouse, liver microsomes
[12] = in vitro; settings: CD-1, mouse, liver microsomes; remark: listed apart in the source
[13] = biological target: T1, Lanosterol 14-alpha demethylase (Aspergillus, UniProt B8NUK6+G4WW85+Q9P8R0); experiment: Binding affinity to Aspergillus fumigatus CYP51 by spectral titration method; settings: read-out: Kd(app)
T1 sequence (B8NUK6 whole entry): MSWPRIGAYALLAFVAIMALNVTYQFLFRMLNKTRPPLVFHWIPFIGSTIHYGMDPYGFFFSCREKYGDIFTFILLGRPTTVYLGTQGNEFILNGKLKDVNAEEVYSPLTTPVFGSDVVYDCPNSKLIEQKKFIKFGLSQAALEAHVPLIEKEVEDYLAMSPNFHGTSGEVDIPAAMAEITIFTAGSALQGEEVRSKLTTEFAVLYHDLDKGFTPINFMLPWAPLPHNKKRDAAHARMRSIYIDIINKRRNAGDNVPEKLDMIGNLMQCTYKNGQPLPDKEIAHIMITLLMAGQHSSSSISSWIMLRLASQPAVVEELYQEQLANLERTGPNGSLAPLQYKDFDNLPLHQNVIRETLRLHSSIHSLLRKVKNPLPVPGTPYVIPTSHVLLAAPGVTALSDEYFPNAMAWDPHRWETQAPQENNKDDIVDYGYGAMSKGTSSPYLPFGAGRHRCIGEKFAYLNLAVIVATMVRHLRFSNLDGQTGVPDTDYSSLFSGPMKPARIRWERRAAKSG
T1 sequence (Q9P8R0 whole entry): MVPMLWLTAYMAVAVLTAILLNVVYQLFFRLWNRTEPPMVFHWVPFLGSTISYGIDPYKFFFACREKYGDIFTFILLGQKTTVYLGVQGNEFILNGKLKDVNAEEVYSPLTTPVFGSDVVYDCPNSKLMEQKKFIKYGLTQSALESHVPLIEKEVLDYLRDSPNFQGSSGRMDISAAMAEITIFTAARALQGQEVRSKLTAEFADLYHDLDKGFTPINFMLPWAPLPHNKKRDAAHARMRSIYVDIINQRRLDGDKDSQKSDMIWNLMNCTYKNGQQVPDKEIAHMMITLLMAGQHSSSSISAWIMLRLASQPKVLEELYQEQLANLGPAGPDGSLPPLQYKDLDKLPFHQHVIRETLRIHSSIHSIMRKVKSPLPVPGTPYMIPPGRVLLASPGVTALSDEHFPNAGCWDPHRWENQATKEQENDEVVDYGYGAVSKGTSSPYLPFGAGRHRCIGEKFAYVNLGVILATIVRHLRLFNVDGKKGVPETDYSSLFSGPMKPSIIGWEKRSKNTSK
T1 sequence (G4WW85 whole entry): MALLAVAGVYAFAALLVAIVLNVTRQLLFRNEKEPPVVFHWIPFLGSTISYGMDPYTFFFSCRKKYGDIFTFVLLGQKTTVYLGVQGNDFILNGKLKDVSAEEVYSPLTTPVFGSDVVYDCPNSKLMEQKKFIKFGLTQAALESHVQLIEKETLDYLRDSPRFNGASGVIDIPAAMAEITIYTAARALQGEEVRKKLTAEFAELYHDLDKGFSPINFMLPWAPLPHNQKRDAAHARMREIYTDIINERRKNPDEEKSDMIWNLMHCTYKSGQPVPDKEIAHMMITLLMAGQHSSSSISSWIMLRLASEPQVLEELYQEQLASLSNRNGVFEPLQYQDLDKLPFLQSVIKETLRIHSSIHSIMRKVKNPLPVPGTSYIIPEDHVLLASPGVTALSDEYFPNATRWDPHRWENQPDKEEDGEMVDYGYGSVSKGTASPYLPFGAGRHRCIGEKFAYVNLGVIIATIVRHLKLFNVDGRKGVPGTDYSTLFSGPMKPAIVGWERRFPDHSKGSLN
Outline: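 Purified CYP51 at 0.5 μM in 5 cm path cuvettes, titrated from 0.2 mM DMSO stocks over 0.1–0.8 μM ligand. Type II red shift of the Soret band (417 to 424 nm) followed as ΔA (Amax−Amin) in difference spectra. Kd obtained by fitting to the quadratic tight-binding equation using total ligand and enzyme concentrations.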

Chain of Lanosterol 14-alpha demethylase (Candida albicans (strain SC5314 / ATCC MYA-2876) (Yeast), UniProt P10613) (P10613 whole entry): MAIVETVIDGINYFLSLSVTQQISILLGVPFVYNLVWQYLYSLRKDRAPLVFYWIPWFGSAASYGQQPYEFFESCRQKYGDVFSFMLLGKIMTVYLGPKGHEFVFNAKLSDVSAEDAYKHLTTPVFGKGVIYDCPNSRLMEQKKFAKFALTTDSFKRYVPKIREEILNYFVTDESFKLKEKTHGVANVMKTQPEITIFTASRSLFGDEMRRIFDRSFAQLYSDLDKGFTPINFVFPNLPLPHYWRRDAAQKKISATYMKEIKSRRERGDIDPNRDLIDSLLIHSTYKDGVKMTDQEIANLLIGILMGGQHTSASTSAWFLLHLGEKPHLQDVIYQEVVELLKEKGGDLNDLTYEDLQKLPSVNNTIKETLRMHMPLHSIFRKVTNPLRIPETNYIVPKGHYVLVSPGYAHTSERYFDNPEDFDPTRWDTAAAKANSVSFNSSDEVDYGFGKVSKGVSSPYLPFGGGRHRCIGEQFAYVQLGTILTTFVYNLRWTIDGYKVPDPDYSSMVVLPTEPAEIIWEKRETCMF

SMILES | inhibition at 0.75 µM [1] | inhibition [2] | logP [3] | t1/2 [4] | t1/2 [5] | t1/2 [6] | CLint scaled at 0.75 h, 1 µM [7] | CLhep predicted at 0.75 h, 1 µM [8] | CLint scaled at 0.75 h, 1 µM [9] | CLhep predicted at 0.75 h, 1 µM [10] | CLint scaled at 0.75 h, 1 µM [11] | CLhep predicted at 0.75 h, 1 µM [12] | Kd [13]
O=C(N[C@@H](Cn1ccnc1)c1ccc(Cl)cc1Cl)c1ccc(-c2nnc(-c3cccc(N4CCOCC4)c3)o2)cc1 | 58% | 15% | 4.45 |  |  |  |  |  |  |  |  |  | 
O=C(N[C@@H](Cn1ccnc1)c1ccc(Cl)cc1Cl)c1ccc(-c2nnc(-c3ccc(N4CCOCC4)cc3)o2)cc1 | 29% | 3% | 4.45 |  |  |  |  |  |  |  |  |  | 
O=C(N[C@@H](Cn1ccnc1)c1ccc(Cl)cc1Cl)c1ccc(-c2nnc(-c3ccc(-c4ccccn4)cc3)o2)cc1 | 66% | 23% | 5.33 | 1.92 h | 0.5 h | 0.95 h | 10.8 mL/min/kg | 7.15 mL/min/kg | 94 mL/min/kg | 40 mL/min/kg | 95 mL/min/kg | 46 mL/min/kg | 
O=C(N[C@@H](Cn1ccnc1)c1ccc(Cl)cc1Cl)c1ccc(-c2nnc(-c3ccc(Cl)c(Cl)c3)o2)cc1 | 92% | 55% | 5.68 | 1.83 h | 0.667 h | 0.85 h | 11.4 mL/min/kg | 7.39 mL/min/kg | 70 mL/min/kg | 35 mL/min/kg | 107 mL/min/kg | 49 mL/min/kg | 
O=C(N[C@@H](Cn1ccnc1)c1ccc(Cl)cc1Cl)c1ccc(-c2nnc(-c3ccc(-c4ccccn4)cc3F)o2)cc1 | 61% | 26% | 5.49 | 1.38 h | 0.9 h | 2.48 h | 15 mL/min/kg | 8.75 mL/min/kg | 51.6 mL/min/kg | 29.7 mL/min/kg | 36.5 mL/min/kg | 26 mL/min/kg | 
CS(=O)(=O)c1ccc(-c2nnc(-c3ccc(C(=O)N[C@@H](Cn4ccnc4)c4ccc(Cl)cc4Cl)cc3)o2)cc1Cl | 53% | 32% | 3.83 | 2.23 h | 0.45 h | 1.62 h | 9.31 mL/min/kg | 6.45 mL/min/kg | 104 mL/min/kg | 42 mL/min/kg | 56 mL/min/kg | 34.5 mL/min/kg | 
O=C(N[C@@H](Cn1ccnc1)c1ccc(Cl)cc1Cl)c1ccc(-c2nnc(-c3cccc(-c4ccccn4)c3)o2)cc1 | 77% | 34% | 5.33 | 1.58 h | 0.683 h | 0.6 h | 13.1 mL/min/kg | 8.06 mL/min/kg | 68 mL/min/kg | 35 mL/min/kg | 152 mL/min/kg | 56 mL/min/kg | 
O=C(N[C@@H](Cn1ccnc1)c1ccc(Cl)cc1Cl)c1ccc(-c2nnc(-c3cc(F)cc(-c4ccccn4)c3)o2)cc1 | 87% | 80% | 5.49 | 0.217 h | 1.3 h | 1.65 h | 96.6 mL/min/kg | 17.3 mL/min/kg | 36 mL/min/kg | 24 mL/min/kg | 55 mL/min/kg | 34 mL/min/kg | 61 nM
O=C(N[C@@H](Cn1ccnc1)c1ccc(Cl)cc1Cl)c1ccc(-c2nnc(-c3cccc(Br)c3)o2)cc1 | 84% | 41% | 5.4 | 2.2 h | 1.77 h | 0.717 h | 9.47 mL/min/kg | 6.53 mL/min/kg | 27 mL/min/kg | 19 mL/min/kg | 126 mL/min/kg | 55 mL/min/kg | 
O=C(N[C@@H](Cn1ccnc1)c1ccc(Cl)cc1Cl)c1ccc(-c2nnc(-c3cc(-c4ccccn4)ccc3F)o2)cc1 | 83% | 24% | 5.49 | 2.05 h | 0.95 h | 0.383 h | 10.2 mL/min/kg | 6.85 mL/min/kg | 49.4 mL/min/kg | 29 mL/min/kg | 238 mL/min/kg | 65 mL/min/kg | 
O=C(N[C@@H](Cn1ccnc1)c1ccc(Cl)cc1Cl)c1ccc(-c2nnc(-c3cc(F)cc(OCC(F)(F)F)c3)o2)cc1 | 65% | 51% | 5.58 | 1.85 h | 0.933 h | 1.08 h | 11.3 mL/min/kg | 7.33 mL/min/kg | 50.4 mL/min/kg | 29 mL/min/kg | 84.7 mL/min/kg | 43.6 mL/min/kg | 
